ChEMBL document CHEMBL3352189 (J Med Chem, 2014)

How the values were obtained:
[1] = test system: Venezuelan equine encephalitis virus; test: Antiviral activity against Venezuelan equine encephalitis virus TC83 infected in Vero 76 cells assessed as reduction in virus-induced cytopathic effect after 2 days by Celltiter-Glo reagent based assay; assay type: functional, organism-based; settings: TC83, Vero 76, 48 h
[2] = Cytotoxicity against african green monkey Vero 76 cells after 3 days by Celltiter-Glo reagent based assay; assay type: cell-based; settings: chlorocebus sabaeus, vero 76, 72 h
Procedure, shortened: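 Vero 76 cells were seeded overnight at 12 000/well and given an 8-point 2-fold compound series (20 mM DMSO stock) in EMEM/10% FBS with no virus. Viability was read by CellTiter-Glo after 3 days relative to untreated cells. Run in duplicate; CC50 from a four-parameter logistic or sigmoidal fit.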

[3] = Selectivity index, ratio of CC50 for african green monkey Vero 76 cells to EC50 for Venezuelan equine encephalitis virus TC83; assay type: toxicity, cell-based; settings: read-out: Ratio CC50/EC50

| Compound | EC50 [1] [µM] | CC50 [2] [µM] | selectivity ratio [3] |
| --- | --- | --- | --- |
| O=c1c2cc([N+](=O)[O-])ccc2nc(CN2CCNCC2)n1-c1ccccc1F | 0.2 | > 50 | > 250 |
| O=c1c2cc([N+](=O)[O-])ccc2nc(CN2CCN(c3ccccc3)CC2)n1-c1ccccc1F | > 25 | > 50 | – |
| O=c1c2cc([N+](=O)[O-])ccc2nc(CN2CCCNCC2)n1-c1ccccc1 | 0.9 | > 50 | > 55.6 |
| CCN1CCN(Cc2nc3ccc(C(=O)O)cc3c(=O)n2-c2ccccc2)CC1 | > 25 | > 50 | – |
| CCN1CCN(Cc2nc3ccc([N+](=O)[O-])cc3c(=O)n2Cc2ccccc2)CC1 | > 25 | > 50 | – |
| CN1CCN(C)/C(=N/c2ccc([N+](=O)[O-])cc2C(=O)Nc2cccc(F)c2)C1 | 0.1 | > 50 | > 500 |
| CCN1CCN(Cc2nc3ccc(C(=O)N(C)C)cc3c(=O)n2-c2ccccc2)CC1 | > 25 | > 50 | – |
| CN1CCN(C)/C(=N/c2cc(F)c(F)cc2C(=O)Nc2ccccc2)C1 | 4.4 | > 50 | > 11.4 |
| CCN1CCN(Cc2nc3ccc(I)cc3c(=O)n2-c2ccccc2)CC1 | 17.1 | > 50 | > 2.9 |
| O=c1c2cc([N+](=O)[O-])ccc2nc(C2CCNCC2)n1-c1ccccc1 | 3.6 | > 50 | > 13.9 |
| CCN1CCN(Cc2nc3ccc(C#N)cc3c(=O)n2-c2ccccc2)CC1 | 1.1 | > 50 | > 45.5 |
| COc1ccc(-n2c(CN3CCNCC3)nc3ccc([N+](=O)[O-])cc3c2=O)cc1 | 0.2 | > 50 | > 250 |
| CN(C)c1ccc(-n2c(CN3CCNCC3)nc3ccc([N+](=O)[O-])cc3c2=O)cc1 | > 25 | > 50 | – |
| CN1CCN(C)/C(=N/c2ccc([N+](=O)[O-])cc2C(=O)Nc2ccsc2)C1 | 0.5 | > 50 | 100 |
| CN1CCN(C)/C(=N/c2ccc([N+](=O)[O-])cc2C(=O)Nc2ccc(F)cc2)C1 | 0.09 | > 50 | > 556 |
| CCN1CCN(Cc2nc3ccc([N+](=O)[O-])cc3c(=O)[nH]2)CC1 | > 25 | > 50 | – |
| O=c1c2cc([N+](=O)[O-])ccc2nc(CN2CCOCC2)n1-c1ccccc1F | 8.7 | > 50 | > 5.7 |
| CN(C)c1cccc(-n2c(CN3CCNCC3)nc3ccc([N+](=O)[O-])cc3c2=O)c1 | > 25 | > 50 | – |
| CC(C)NC(=O)c1cc([N+](=O)[O-])ccc1/N=C1\CN(C)CCN1C | > 25 | > 50 | – |
| CN1CCN(C)/C(=N/c2ccc(C#N)cc2C(=O)Nc2ccccc2F)C1 | 3.7 | > 50 | > 13.5 |
| CCN1CCN(Cc2nc3ccc(S(=O)(=O)O)cc3c(=O)n2-c2ccccc2)CC1 | > 25 | > 50 | – |
| CN1CCN(C)/C(=N/c2ccc(F)cc2C(=O)Nc2ccccc2)C1 | 6.4 | > 50 | > 7.8 |
| O=c1c2cc([N+](=O)[O-])ccc2nc(CN2CCNCC2)n1-c1ccsc1 | 1.4 | > 50 | > 35.7 |
| COc1cccc(NC(=O)c2cc([N+](=O)[O-])ccc2/N=C2\CN(C)CCN2C)c1 | 8.1 | > 50 | > 6.2 |
| CN1CCN(C)/C(=N/c2cc([N+](=O)[O-])ccc2C(=O)Nc2ccccc2)C1 | 8.4 | > 50 | > 6 |
| CNCCCN(C)Cc1nc2ccc([N+](=O)[O-])cc2c(=O)n1-c1ccccc1 | 0.6 | > 50 | > 83.3 |

| Compound | EC50 [1] [µM] | CC50 [2] [µM] | selectivity ratio [3] |
| --- | --- | --- | --- |
| CN1CCN(C)/C(=N/c2ccc(C(F)(F)F)cc2C(=O)Nc2ccccc2)C1 | 22.3 | > 50 | > 2.2 |
| CN1CCN(Cc2nc3ccc([N+](=O)[O-])cc3c(=O)n2-c2ccccc2F)CC1 | 0.8 | > 50 | > 62.5 |
| O=c1c2cc([N+](=O)[O-])ccc2nc(CN2CCCCC2)n1-c1ccccc1F | 4.7 | > 50 | > 10.6 |
| CCN1CCN(Cc2nc3ccccc3c(=O)n2-c2ccccc2F)CC1 | > 25 | > 50 | – |
| CN1CCN(C)/C(=N/c2ccc([N+](=O)[O-])cc2C(=O)Nc2ccccc2F)C1 | 0.2 | > 50 | > 250 |
| O=c1c2cc([N+](=O)[O-])ccc2nc(CN2CCCNC2)n1-c1ccccc1 | 1.1 | > 50 | > 45.5 |
| COc1ccccc1NC(=O)c1cc([N+](=O)[O-])ccc1/N=C1\CN(C)CCN1C | 33.7 | > 50 | > 1.5 |
| COc1cccc(-n2c(CN3CCNCC3)nc3ccc([N+](=O)[O-])cc3c2=O)c1 | 5.1 | > 50 | > 9.8 |
| O=C1CN(Cc2nc3ccc([N+](=O)[O-])cc3c(=O)n2-c2ccccc2F)CCN1 | > 25 | > 50 | – |
| CN1CCN(C)/C(=N/c2cc(F)ccc2C(=O)Nc2ccccc2)C1 | > 25 | > 50 | – |
| CCN1CCN(Cc2nc3ccc([N+](=O)[O-])cc3c(=O)n2-c2ccccc2)CC1 | 0.3 | > 50 | > 167 |
| CCN1CCN(Cc2nc3ccc(C(N)=O)cc3c(=O)n2-c2ccccc2)CC1 | > 25 | > 50 | – |
| CCN1CCN(Cc2nc3ccc([N+](=O)[O-])cc3c(=O)n2C)CC1 | > 25 | > 50 | – |
| CN1CCN(C)/C(=N/c2cc(F)c(C#N)cc2C(=O)Nc2ccccc2)C1 | 0.4 | > 50 | > 125 |
| CN1CCN(C)/C(=N/c2ccc(C#N)cc2C(=O)Nc2cccc(F)c2)C1 | 0.8 | > 50 | > 62.5 |
| CCN1CCN(Cc2nc3ccc([N+](=O)[O-])cc3c(=O)n2-c2ccc(F)cc2)CC1 | 0.8 | > 50 | > 62.5 |
| CCN1CCN(Cc2nc3ccc([N+](=O)[O-])cc3c(=O)n2C(C)C)CC1 | > 25 | > 50 | – |
| CN1CCN(C)/C(=N/c2ccc([N+](=O)[O-])cc2C(=O)NCc2ccccc2)C1 | 3.7 | > 50 | > 13.5 |
| CCN1CCN(c2nc3ccc([N+](=O)[O-])cc3c(=O)n2-c2ccccc2)CC1 | > 25 | > 50 | – |
| CN1CCN(C)/C(=N/c2ccccc2C(=O)Nc2ccccc2)C1 | > 25 | > 50 | – |
| CCN1CCN(Cc2nc3ccc(C(F)(F)F)cc3c(=O)n2-c2ccccc2F)CC1 | > 25 | > 50 | – |
| CCN1CCN(Cc2nc3ccc(-c4ccccn4)cc3c(=O)n2-c2ccccc2)CC1 | > 25 | > 50 | – |
| CCN1CCN(Cc2nc3ccc(-c4cccnc4)cc3c(=O)n2-c2ccccc2)CC1 | > 25 | > 50 | – |
| COc1ccccc1-n1c(CN2CCNCC2)nc2ccc([N+](=O)[O-])cc2c1=O | > 25 | > 50 | – |
| CCN1CCN(Cc2nc3ccc(-c4nnn[nH]4)cc3c(=O)n2-c2ccccc2)CC1 | > 25 | > 50 | – |
